For assay [1], the species on record is Rattus norvegicus. The assay is described as follows: Influence on 5-hydroxy tryptamine (5-HT) concentration in amygdala region of brain. It counts as functional, organism-based. The gist of the method: (§1)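 Male Sprague-Dawley rats (150-250 g) given 4 mg/kg sc; killed 30 min later. Brain regions dissected, weighed, homogenized in 0.01 N HClO4, kept on ice 15 min, centrifuged 13000g 2 min. Supernatant analysed by HPLC with electrochemical detection: C-18 reverse-phase column, 0.1 M sodium phosphate mobile phase with EDTA, octanesulfonic acid, 10% MeOH, pH 3.8; glassy carbon electrode at +0.65. Compared with untreated controls by ANOVA and multiple regression.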

A short description of assay [2]: Ratio of 5-HT concentration to 5-HIAA concentration in amygdala region of brain. Type of assay: functional. The gist of the method: as §1
For assay [3], the species on record is Rattus norvegicus. The assay is described as follows: Influence on 5-hydroxy tryptamine (5-HT) concentration in septum region of brain. It counts as functional, organism-based. The gist of the method:
as §1

For assay [4], the species on record is Rattus norvegicus. The assay is described as follows: Influence on 5-hydroxy tryptamine (5-HT) concentration in frontal cortex region of brain. It counts as functional, organism-based. The gist of the method:
as §1

The species named for assay [5] is Rattus norvegicus. The assay is described as follows: Influence on 5-hydroxyindoleacetic acid (5-HIAA) concentration in olfactory tubercle region of brain. It counts as functional, organism-based. Summed up: as §1
The species named for assay [6] is Rattus norvegicus. The assay is described as follows: Influence on 5-hydroxy tryptamine (5-HT) concentration in hypothalamus region of brain. It counts as functional, organism-based. The gist of the method:
as §1

The species named for assay [7] is Rattus norvegicus. The experiment in a line: Influence on 5-hydroxyindoleacetic acid (5-HIAA)concentration in amygdala region of brain. Type of assay: functional, organism-based. The gist of the method:
as §1

The nature of assay [8]: Ratio of 5-HT concentration to 5-HIAA concentration in caudate region of brain. Type of assay: functional. Summed up: as §1
The species entered for assay [9] is Rattus norvegicus. The experiment in a line: Influence on 5-hydroxy tryptamine (5-HT) concentration in caudate region of brain. It counts as functional, organism-based. Summed up:
as §1

The species entered for assay [10] is Rattus norvegicus. The experiment in a line: Influence on 5-hydroxyindoleacetic acid (5-HIAA) concentration in frontal cortex region of brain. It counts as functional, organism-based. The gist of the method: as §1
The nature of assay [11]: Ratio of 5-HT concentration to 5-HIAA concentration in olfactory tubercle region of brain. Type of assay: functional. Summed up:
as §1

The species named for assay [12] is Rattus norvegicus. The experiment in a line: Influence on 5-hydroxy tryptamine (5-HT) concentration in parietal cortex region of brain. It counts as functional, organism-based. Summed up:
as §1

Assay [13] can be described thus: Ratio of 5-HT concentration to 5-HIAA concentration in hypothalamus region of brain. Type of assay: functional. The gist of the method: as §1
The nature of assay [14]: Ratio of 5-HT concentration to 5-HIAA concentration in parietal cortex region of brain. Type of assay: functional. The gist of the method:
as §1

For assay [15], the species on record is Rattus norvegicus. The experiment in a line: Influence on 5-hydroxyindoleacetic acid (5-HIAA) concentration in parietal cortex region of brain. It counts as functional, organism-based. Summed up:
as §1

For assay [16], the species on record is Rattus norvegicus. The experiment in a line: Influence on 5-hydroxyindoleacetic acid (5-HIAA) concentration in septum region of brain. Type of assay: functional, organism-based. The gist of the method: as §1
A short description of assay [17]: Ratio of 5-HT concentration to 5-HIAA concentration in septum region of brain. It counts as functional. The gist of the method: as §1
The species entered for assay [18] is Rattus norvegicus. The assay is described as follows: Influence on 5-hydroxyindoleacetic acid (5-HIAA) concentration in hypothalamus region of brain. Type of assay: functional, organism-based. Summed up: as §1
Assay [19] is filed under the species Rattus norvegicus. The experiment in a line: Influence on 5-hydroxyindoleacetic acid (5-HIAA) concentration in hippocampus region of brain. Type of assay: functional, organism-based. The gist of the method:
as §1

Assay [20] in a line: Ratio of 5-HT concentration to 5-HIAA concentration in frontal cortex region of brain. Type of assay: functional. The gist of the method:
as §1

Assay [21] can be described thus: Ratio of 5-HT concentration to 5-HIAA concentration in hippocampus region of brain. It counts as functional. The gist of the method:
as §1

The species entered for assay [22] is Rattus norvegicus. The assay is described as follows: Influence on 5-hydroxy tryptamine (5-HT) concentration in olfactory tubercle region of brain. It counts as functional, organism-based. Summed up: as §1
For assay [23], the species on record is Rattus norvegicus. The assay is described as follows: Influence on 5-hydroxyindoleacetic acid (5-HIAA) concentration in caudate region of brain. Type of assay: functional, organism-based. Summed up: as §1
Assay [24] is filed under the species Rattus norvegicus. The assay is described as follows: Influence on 5-hydroxy tryptamine (5-HT) concentration in hippocampus region of brain. It counts as functional, organism-based. Summed up: as §1

As for `CCCN(CCC)C1CCc2cccc(O)c2C1` (centres undefined) [8-OH-DPAT], the Concentration in the assay filed under Rattus norvegicus [1] stood at 4.9 nM/g; in the assay listed under Rattus norvegicus [3], 4.5 nM/g; in the assay listed under Rattus norvegicus [4] it was 4.2 nM/g; in the assay filed under Rattus norvegicus [5] it was 1.4 nM/g; in the assay filed under Rattus norvegicus [6] it was 7.1 nM/g; in the assay filed under Rattus norvegicus [7], 1 nM/g. Further, the Concentration came out at 3.6 nM/g in the assay filed under Rattus norvegicus [9]; 0.8 nM/g in the assay filed under Rattus norvegicus [10]; 3.1 nM/g in the assay listed under Rattus norvegicus [12]; 0.8 nM/g in the assay listed under Rattus norvegicus [15]; 1.5 nM/g in the assay filed under Rattus norvegicus [16]; 1.9 nM/g in the assay listed under Rattus norvegicus [18]. The Concentration came to 1.7 nM/g in the assay filed under Rattus norvegicus [19], 8.3 nM/g in the assay filed under Rattus norvegicus [22], 2.6 nM/g in the assay filed under Rattus norvegicus [23] and 4.2 nM/g in the assay listed under Rattus norvegicus [24]. Besides, the Ratio in assay [2] came to 5.8; in assay [8] it was 1.5; in [11], 5.9; in assay [13], 3.9; in [14], 4.1; in [17] it was 3. In addition, the Ratio was determined as 5.8 in assay [20] and 2.5 in assay [21].

These data come from ChEMBL document CHEMBL1124286, “(R)-(-)-10-methyl-11-hydroxyaporphine: a highly selective serotonergic agonist” (1988).
